The target in series [1] is T1, Cyclin-dependent kinase 8 (Homo sapiens, UniProt P49336). As to the kind of experiment: Inhibition of biotinylated ligand binding to wild-type human partial length CDK8 (M1 to T360 residues) expressed in Escherichia coli BL21 measured after 1 hr by kinomescan assay.
Series [2] concerns the target Mitogen-activated protein kinase 13 (Homo sapiens) (UniProt O15264). Kind of series: Inhibition of biotinylated ligand binding to wild-type human full length p38-delta (M1 to L365 residues) expressed in bacterial expression system at 50 nM measured after 1 hr by kinomescan assay relative to control. The method, boiled down:
(§1)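 Kinase-tagged T7 phage was grown in an E. coli BL21-derived host at 32 °C until lysis, and the lysate was clarified. Kinase was bound to streptavidin beads carrying a biotinylated ligand, with test compound at 50 nM (final DMSO), in binding buffer for 1 h at rt. Bound kinase was eluted and quantified by qPCR. Result is POC relative to the DMSO (100%) and control-compound (0%) references.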

Series [3] deals with Mitogen-activated protein kinase kinase kinase 2 (Homo sapiens) (UniProt Q9Y2U5). Kind of series: Inhibition of biotinylated ligand binding to wild-type human partial length MAP3K2 (S315 to H619 residues) expressed in mammalian expression system at 50 nM measured after 1 hr by kinomescan assay relative to control. The method, boiled down:
(§2)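 Competition binding: kinase was bound to streptavidin beads carrying a biotinylated ligand, with test compound at 50 nM, in 20% SeaBlock, 0.17x PBS, 0.05% Tween 20 and 6 mM DTT for 1 h at rt with shaking. After washing, kinase was eluted with 0.5 μM free ligand and quantified by qPCR. Result is POC relative to the DMSO (100%) and control-compound (0%) references.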

The target in series [4] is Serine/threonine-protein kinase 32A (Homo sapiens) (UniProt Q8WU08). As to the kind of experiment: Inhibition of biotinylated ligand binding to wild-type human full length YANK1 (M1 to L396 residues) expressed in mammalian expression system at 50 nM measured after 1 hr by kinomescan assay relative to control. The method, boiled down:
as §2

Series [5] in a line: Selectivity ratio of EC50 for rat NRK cells to EC50 for human MOLM13 cells. Format: toxicity. The note with it: NRK cells versus MOLM13 cells, read-out: Ratio EC50.
In series [6] the target is SRSF protein kinase 3 (Homo sapiens) (UniProt Q9UPE1). Kind of series: Inhibition of biotinylated ligand binding to wild-type human partial length SRPK3 (P41 to P567 residues) expressed in bacterial expression system at 50 nM measured after 1 hr by kinomescan assay relative to control. In a few lines:
as §1

In series [7] the target is Interleukin-1 receptor-associated kinase 3 (Homo sapiens) (UniProt Q9Y616). As to the kind of experiment: Inhibition of biotinylated ligand binding to wild-type human partial length IRAK3 (V147 to E596 residues) expressed in bacterial expression system at 50 nM measured after 1 hr by kinomescan assay relative to control. The method, boiled down: as §1
In a further series the test system is H9c2. As to the kind of experiment: cells. The note with it: Rattus norvegicus, H9c2, 48 h.
A short description of series [8]: Selectivity ratio of EC50 for rat H9c2 cells to EC50 for human MOLM13 cells. Format: toxicity. As to conditions: H9c2 cells versus MOLM13 cells, read-out: Ratio EC50.
Series [9] concerns the target Serine/threonine-protein kinase pim-2 (Homo sapiens) (UniProt Q9P1W9). Kind of series: Inhibition of biotinylated ligand binding to wild-type human partial length PIM2 (M1 to E291 residues) expressed in bacterial expression system at 50 nM measured after 1 hr by kinomescan assay relative to control.
Series [10] addresses cAMP-dependent protein kinase catalytic subunit alpha (Homo sapiens) (UniProt P17612). As to the kind of experiment: Inhibition of biotinylated ligand binding to wild-type human partial length PKAC-alpha (G10 to F351 residues) expressed in bacterial expression system at 50 nM measured after 1 hr by kinomescan assay relative to control.
Series [11] concerns the target T1, Cyclin-dependent kinase 8. Kind of series: Inhibition of biotinylated ligand binding to wild-type human partial length CDK8 (M1 to T360 residues) expressed in Escherichia coli BL21 at 50 nM measured after 1 hr by kinomescan assay relative to control. In a few lines: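 T7 phage-tagged kinase lysates from E. coli BL21 were mixed with streptavidin beads carrying biotinylated ligand and 50 nM compound. Incubated 1 h at room temperature with shaking, washed, then eluted 30 min with 0.5 μM non-biotinylated ligand. Kinase was quantified by qPCR. POC = (test − positive)/(DMSO − positive) ×100, with a control compound as positive.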

The target of series [12] is Activin receptor type-1 (Homo sapiens) (UniProt Q04771). Kind of series: Inhibition of biotinylated ligand binding to wild-type human ACVR1 (C188 to C509 residues) expressed in bacterial expression system at 50 nM measured after 1 hr by kinomescan assay relative to control. In a few lines: as §1
In series [13] the target is Vascular endothelial growth factor receptor 3 (Homo sapiens) (UniProt P35916). Kind of series: Inhibition of biotinylated ligand binding to wild-type human partial length FLT4 (E821 to E1196 residues) expressed in bacterial expression system at 50 nM measured after 1 hr by kinomescan assay relative to control. In a few lines: as §1
In series [14] the target is Serine/threonine-protein kinase LATS1 (Homo sapiens) (UniProt O95835). As to the kind of experiment: Inhibition of biotinylated ligand binding to wild-type human partial length LATS1 (Q678 to V1130 residues) expressed in bacterial expression system at 50 nM measured after 1 hr by kinomescan assay relative to control. In a few lines:
as §1

The target in series [15] is Rho-associated protein kinase 2 (Homo sapiens) (UniProt O75116). As to the kind of experiment: Inhibition of biotinylated ligand binding to wild-type human partial length ROCK2 (M1 to T431 residues) expressed in mammalian expression system at 50 nM measured after 1 hr by kinomescan assay relative to control. In a few lines:
as §2

A short description of series [16]: Selectivity ratio of EC50 for rat NRK cells to EC50 for human OCI-AML3 cells. Format: toxicity. As to conditions: NRK cells versus OCI-AML3 cells, read-out: Ratio EC50.
Series [17] in a line: Selectivity ratio of EC50 for rat H9c2 cells to EC50 for human MV4-11 cells. Format: toxicity. As to conditions: H9c2 cells versus MV4-11 cells, read-out: Ratio EC50.
The target in series [18] is Serine/threonine-protein kinase haspin (Homo sapiens) (UniProt Q8TF76). Kind of series: Inhibition of biotinylated ligand binding to wild-type human partial length HASPIN (I452 to K798 residues) expressed in mammalian expression system at 50 nM measured after 1 hr by kinomescan assay relative to control.
The target in series [19] is High affinity nerve growth factor receptor (Homo sapiens) (UniProt P04629). As to the kind of experiment: Inhibition of biotinylated ligand binding to wild-type human partial length TRKA (G475 to G790 residues) expressed in mammalian expression system at 50 nM measured after 1 hr by kinomescan assay relative to control. In a few lines: as §2
In series [20] the target is Dual specificity protein kinase CLK4 (Homo sapiens) (UniProt Q9HAZ1). As to the kind of experiment: Inhibition of biotinylated ligand binding to wild-type human partial length CLK4 (R135 to K481 residues) expressed in bacterial expression system at 50 nM measured after 1 hr by kinomescan assay relative to control. The method, boiled down: as §1
For series [21], the target named is NUAK family SNF1-like kinase 2 (Homo sapiens) (UniProt Q9H093). As to the kind of experiment: Inhibition of biotinylated ligand binding to wild-type human partial length SNARK (P22 to A333 residues) expressed in mammalian expression system at 50 nM measured after 1 hr by kinomescan assay relative to control. The method, boiled down:
as §2

Series [22] can be described thus: Selectivity ratio of EC50 for rat NRK cells to EC50 for human MV4-11 cells. Format: toxicity. As to conditions: NRK cells versus MV4-11 cells, read-out: Ratio EC50.

Broadly, the Kd is the constant that tells how readily two partners part at equilibrium. A high value points to a looser complex. The inhibition is how much of the control response was suppressed. For orientation: EC50 means the concentration giving half of the maximal effect. A lower EC50 goes with an effect from little substance.

The structures appear in SMILES notation.

T1 sequence (P49336 whole entry, the tested form may be a part): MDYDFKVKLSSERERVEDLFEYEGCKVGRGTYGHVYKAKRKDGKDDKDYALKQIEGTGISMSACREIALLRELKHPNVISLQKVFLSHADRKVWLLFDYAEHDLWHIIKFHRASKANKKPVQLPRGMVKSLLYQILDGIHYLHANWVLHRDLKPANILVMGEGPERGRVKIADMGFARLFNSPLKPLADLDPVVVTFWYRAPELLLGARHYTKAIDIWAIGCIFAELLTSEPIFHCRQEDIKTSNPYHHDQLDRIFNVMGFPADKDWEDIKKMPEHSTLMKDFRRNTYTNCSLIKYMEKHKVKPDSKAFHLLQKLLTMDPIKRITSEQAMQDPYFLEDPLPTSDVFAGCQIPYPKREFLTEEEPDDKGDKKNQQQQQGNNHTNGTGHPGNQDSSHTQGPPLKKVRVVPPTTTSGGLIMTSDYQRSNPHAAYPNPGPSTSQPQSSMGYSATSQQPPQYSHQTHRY
Sequence of Dual specificity protein kinase CLK4 (Homo sapiens) (Q9HAZ1 whole entry, looked up, the tested form may be a part): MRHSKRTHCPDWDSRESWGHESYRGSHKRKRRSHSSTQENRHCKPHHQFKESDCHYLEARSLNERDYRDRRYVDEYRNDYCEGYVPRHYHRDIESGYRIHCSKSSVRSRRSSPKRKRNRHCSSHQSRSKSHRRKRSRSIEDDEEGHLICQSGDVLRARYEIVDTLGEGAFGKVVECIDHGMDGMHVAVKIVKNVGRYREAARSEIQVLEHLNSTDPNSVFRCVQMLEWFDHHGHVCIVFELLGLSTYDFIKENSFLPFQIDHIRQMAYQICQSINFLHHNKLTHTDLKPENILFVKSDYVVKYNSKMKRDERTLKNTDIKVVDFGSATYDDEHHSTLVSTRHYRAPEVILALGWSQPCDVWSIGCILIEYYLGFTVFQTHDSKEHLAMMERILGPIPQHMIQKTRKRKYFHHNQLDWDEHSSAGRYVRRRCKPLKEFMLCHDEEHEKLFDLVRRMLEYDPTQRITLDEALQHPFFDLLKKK
Sequence of Mitogen-activated protein kinase 13 (Homo sapiens) (O15264 whole entry, the tested form may be a part): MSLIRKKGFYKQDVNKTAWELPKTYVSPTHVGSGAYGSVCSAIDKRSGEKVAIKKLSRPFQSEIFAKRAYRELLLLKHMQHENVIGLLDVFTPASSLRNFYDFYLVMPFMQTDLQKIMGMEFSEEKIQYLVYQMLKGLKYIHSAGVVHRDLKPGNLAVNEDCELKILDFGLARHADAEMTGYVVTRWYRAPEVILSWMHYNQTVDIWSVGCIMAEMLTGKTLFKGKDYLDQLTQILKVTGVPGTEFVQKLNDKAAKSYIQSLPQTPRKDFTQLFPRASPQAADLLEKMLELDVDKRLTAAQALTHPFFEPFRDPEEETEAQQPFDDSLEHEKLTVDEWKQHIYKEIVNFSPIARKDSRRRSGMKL
Sequence of Interleukin-1 receptor-associated kinase 3 (Homo sapiens) (Q9Y616 whole entry, the tested form may be a part): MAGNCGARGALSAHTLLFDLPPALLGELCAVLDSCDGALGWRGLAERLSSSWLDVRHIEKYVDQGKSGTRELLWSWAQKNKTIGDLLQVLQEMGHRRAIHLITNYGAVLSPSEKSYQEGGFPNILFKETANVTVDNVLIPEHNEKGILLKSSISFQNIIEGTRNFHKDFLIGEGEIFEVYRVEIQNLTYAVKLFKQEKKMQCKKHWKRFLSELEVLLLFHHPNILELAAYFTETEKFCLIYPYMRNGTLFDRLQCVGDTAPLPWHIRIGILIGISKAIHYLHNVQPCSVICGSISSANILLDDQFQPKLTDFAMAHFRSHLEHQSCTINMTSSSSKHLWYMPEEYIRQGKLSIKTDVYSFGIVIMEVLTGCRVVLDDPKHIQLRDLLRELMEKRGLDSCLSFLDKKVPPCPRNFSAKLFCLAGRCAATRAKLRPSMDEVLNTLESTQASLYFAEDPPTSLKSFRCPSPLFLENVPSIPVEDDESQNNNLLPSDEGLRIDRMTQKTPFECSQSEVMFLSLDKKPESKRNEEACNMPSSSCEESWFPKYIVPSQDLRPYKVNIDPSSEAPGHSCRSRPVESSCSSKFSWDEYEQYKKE
Sequence of Vascular endothelial growth factor receptor 3 (Homo sapiens) (P35916 whole entry, the tested form may be a part): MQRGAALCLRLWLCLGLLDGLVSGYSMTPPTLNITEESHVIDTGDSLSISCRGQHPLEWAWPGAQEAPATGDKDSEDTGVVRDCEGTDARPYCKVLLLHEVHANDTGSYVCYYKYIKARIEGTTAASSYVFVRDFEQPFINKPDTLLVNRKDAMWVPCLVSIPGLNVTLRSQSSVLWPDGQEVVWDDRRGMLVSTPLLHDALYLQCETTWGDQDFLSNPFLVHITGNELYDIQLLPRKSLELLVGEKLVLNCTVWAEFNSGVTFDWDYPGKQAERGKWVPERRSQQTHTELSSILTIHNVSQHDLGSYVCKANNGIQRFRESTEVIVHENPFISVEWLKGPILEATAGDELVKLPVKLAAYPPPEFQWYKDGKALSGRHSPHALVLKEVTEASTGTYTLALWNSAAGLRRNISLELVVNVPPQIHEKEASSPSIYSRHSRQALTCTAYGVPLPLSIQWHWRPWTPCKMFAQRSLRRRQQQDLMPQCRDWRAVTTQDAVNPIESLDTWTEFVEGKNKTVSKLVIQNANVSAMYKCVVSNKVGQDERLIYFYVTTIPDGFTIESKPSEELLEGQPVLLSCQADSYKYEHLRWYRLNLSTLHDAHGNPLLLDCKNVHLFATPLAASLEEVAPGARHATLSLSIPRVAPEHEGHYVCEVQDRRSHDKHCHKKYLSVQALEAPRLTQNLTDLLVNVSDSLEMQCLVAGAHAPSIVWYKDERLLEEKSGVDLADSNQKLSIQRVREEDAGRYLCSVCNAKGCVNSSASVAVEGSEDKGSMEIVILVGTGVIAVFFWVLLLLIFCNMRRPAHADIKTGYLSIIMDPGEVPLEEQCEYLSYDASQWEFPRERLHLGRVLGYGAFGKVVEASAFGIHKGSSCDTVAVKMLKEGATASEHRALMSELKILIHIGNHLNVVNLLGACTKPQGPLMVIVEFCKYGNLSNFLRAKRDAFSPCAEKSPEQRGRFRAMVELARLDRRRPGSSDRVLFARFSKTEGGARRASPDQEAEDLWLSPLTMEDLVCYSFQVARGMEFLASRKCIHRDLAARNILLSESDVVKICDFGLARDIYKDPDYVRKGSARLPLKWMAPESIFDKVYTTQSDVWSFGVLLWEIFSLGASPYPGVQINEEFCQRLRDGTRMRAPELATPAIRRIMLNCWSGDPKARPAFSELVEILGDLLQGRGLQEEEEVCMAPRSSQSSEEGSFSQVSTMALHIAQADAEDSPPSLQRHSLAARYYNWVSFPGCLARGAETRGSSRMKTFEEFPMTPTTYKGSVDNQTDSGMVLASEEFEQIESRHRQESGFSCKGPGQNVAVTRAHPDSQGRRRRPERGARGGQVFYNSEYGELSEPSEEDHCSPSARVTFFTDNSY
Sequence of Serine/threonine-protein kinase LATS1 (Homo sapiens) (O95835 whole entry, the tested form may be a part): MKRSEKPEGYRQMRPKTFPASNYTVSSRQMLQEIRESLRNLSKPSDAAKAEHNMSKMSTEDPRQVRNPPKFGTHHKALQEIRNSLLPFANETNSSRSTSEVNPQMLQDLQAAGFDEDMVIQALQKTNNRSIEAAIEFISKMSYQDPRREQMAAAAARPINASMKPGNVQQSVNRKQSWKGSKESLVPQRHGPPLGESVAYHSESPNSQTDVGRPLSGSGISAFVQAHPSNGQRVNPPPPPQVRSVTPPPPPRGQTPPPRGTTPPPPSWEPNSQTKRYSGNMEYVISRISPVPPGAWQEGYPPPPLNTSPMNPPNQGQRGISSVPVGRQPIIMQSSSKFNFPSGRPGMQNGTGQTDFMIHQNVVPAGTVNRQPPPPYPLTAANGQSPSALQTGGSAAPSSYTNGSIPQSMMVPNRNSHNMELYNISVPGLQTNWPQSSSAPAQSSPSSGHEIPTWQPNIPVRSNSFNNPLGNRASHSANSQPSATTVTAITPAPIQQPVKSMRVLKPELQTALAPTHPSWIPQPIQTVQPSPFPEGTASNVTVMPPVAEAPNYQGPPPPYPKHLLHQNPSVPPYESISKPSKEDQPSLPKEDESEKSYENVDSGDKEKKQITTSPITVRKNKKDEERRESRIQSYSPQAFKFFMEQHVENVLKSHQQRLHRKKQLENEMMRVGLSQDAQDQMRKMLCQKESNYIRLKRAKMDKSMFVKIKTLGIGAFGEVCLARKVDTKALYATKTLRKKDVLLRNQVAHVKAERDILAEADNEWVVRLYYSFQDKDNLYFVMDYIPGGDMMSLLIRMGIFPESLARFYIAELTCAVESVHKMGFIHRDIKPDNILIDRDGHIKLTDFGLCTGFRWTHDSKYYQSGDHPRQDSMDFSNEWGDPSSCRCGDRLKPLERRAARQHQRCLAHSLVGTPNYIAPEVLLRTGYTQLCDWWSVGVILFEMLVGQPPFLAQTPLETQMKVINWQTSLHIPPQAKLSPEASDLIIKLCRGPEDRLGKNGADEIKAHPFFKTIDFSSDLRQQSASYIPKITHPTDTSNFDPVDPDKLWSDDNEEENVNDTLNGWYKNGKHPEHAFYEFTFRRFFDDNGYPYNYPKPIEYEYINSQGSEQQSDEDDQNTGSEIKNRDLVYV
Sequence of Activin receptor type-1 (Homo sapiens) (Q04771 whole entry, the tested form may be a part): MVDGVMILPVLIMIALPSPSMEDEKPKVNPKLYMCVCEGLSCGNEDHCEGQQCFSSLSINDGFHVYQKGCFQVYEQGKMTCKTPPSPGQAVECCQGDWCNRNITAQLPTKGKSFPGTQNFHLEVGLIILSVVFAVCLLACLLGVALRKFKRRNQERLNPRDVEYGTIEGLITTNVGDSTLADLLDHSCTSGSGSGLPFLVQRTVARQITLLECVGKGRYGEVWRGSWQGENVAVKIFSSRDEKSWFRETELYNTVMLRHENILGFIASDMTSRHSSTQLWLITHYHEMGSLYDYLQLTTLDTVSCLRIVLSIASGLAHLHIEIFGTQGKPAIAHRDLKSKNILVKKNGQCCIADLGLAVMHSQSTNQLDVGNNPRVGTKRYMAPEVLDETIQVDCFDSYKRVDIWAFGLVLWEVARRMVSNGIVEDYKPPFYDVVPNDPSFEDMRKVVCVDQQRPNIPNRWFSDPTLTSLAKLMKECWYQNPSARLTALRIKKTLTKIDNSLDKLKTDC

For `CN(C)[C@@H]1CC[C@@]2(C)[C@@H](CC[C@@H]3[C@@H]2CC[C@]2(C)C(c4cccc5cnccc45)=CC[C@@H]32)C1`, the Kd in [1] is 0.0035 µM. Also, the inhibition in [2], in series [3], in [4], in [6], in series [7] and in [9] was above 80% throughout. The inhibition in series [10], in [11], in series [12], in series [13], in series [14] and in series [15] was above 80% each time. Moreover, the inhibition in series [18], in [19], in series [20] and in [21] was above 80% in each case. Further, the selectivity ratio in series [5], in [8], in [16], in series [17] and in series [22] was 3 to 4 throughout. Besides, the EC50 in the series with H9c2 was 12.5 to 25 µM.

(Values after ChEMBL document CHEMBL4619723, “New CDK8 inhibitors as potential anti-leukemic agents - Design, synthesis and biological evaluation” (Bioorg Med Chem, 2020).)
